How the values were obtained:
[1] = system: Plasmodium falciparum; test: Inhibition of Plasmodium falciparum protein farnesyltransferase at 50 nM by scintillation proximity assay
[2] = system: Plasmodium falciparum; test: Inhibition of Plasmodium falciparum protein farnesyltransferase at 5 nM by scintillation proximity assay
[3] = system: Plasmodium falciparum; test: Inhibition of Plasmodium falciparum protein farnesyltransferase at 0.5 nM by scintillation proximity assay
[4] = system: Plasmodium falciparum; test: Antimalarial activity against Plasmodium falciparum 3D7; type: functional; details: Plasmodium falciparum, 3D7; read-out: ED50 (the source's name)
In short: (§1)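 Asynchronous culture in type A+ erythrocytes at 0.5% parasitemia and 0.5% hematocrit, grown in RPMI-1640 with 20% heat-inactivated human A+ plasma. Compound was serially diluted from a top final 5 µM, with DMSO vehicle as 100% growth. Plates ran 48 h at 37 °C under 5% CO2/5% O2/90% N2, then [3H]-hypoxanthine (0.3 µCi) for 24 h. Filter-harvested counts were corrected for the uninfected-RBC background. ED50 by linear regression; duplicates averaged.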

[5] = system: Plasmodium falciparum; test: Antimalarial activity against Plasmodium falciparum K1; type: functional; details: Plasmodium falciparum, K1; read-out: ED50 (the source's name); in short: as §1

Row | SMILES | inhibition [1] [%] | inhibition [2] [%] | inhibition [3] [%] | EC50 [4] [µM] | EC50 [5] [µM]
1 | Cn1cncc1CN1CC(N(CCC2(C)OCC(C)(C)CO2)S(=O)(=O)c2ccccn2)Cc2cc(C#N)ccc21 (stereo not given) | 95 | 66 | 18 | 0.44 | 0.24
2 | Cn1cncc1CN1CC(N(CCCCCC(N)=O)S(=O)(=O)c2ccccn2)Cc2cc(C#N)ccc21 (stereo not given) | 81 | 32 | 4 | 0.3 | 0.25
3 | Cn1cncc1CN1CC(N(CCOc2cccc3c2OCCO3)S(=O)(=O)c2ccccn2)Cc2cc(C#N)ccc21 (stereo not given) | 88 | 41 | 10 | 0.81 | 1.45
4 | Cn1cncc1CN1CC(N(Cc2cccc3cccnc23)S(=O)(=O)c2ccccn2)Cc2cc(C#N)ccc21 (stereo not given) | 88 | 46 | 17 | 1.74 | 1.31
5 | Cn1cncc1CN1CC(N(Cc2ccccc2F)S(=O)(=O)c2ccccn2)Cc2cc(C#N)ccc21 (stereo not given) | 100 | 82 | 19 | 0.23 | 1.25
6 | Cc1noc(C)c1CN(C1Cc2cc(C#N)ccc2N(Cc2cncn2C)C1)S(=O)(=O)c1cn(C)cn1 (stereo not given) | 100 | 98 | 46 | 0.025 | < 0.02
7 | COCCCN(C1Cc2cc(C#N)ccc2N(Cc2cncn2C)C1)S(=O)(=O)c1ccccn1 (stereo not given) | 93 | 64 | 18 | 0.23 | 1.01
8 | CCCS(=O)(=O)N(CC1CCN(C(=O)OC)CC1)C1Cc2cc(C#N)ccc2N(Cc2cncn2C)C1 (stereo not given) | 55 | 22 | 1 | 1.1 | 1.8
9 | Cn1cncc1CN1CC(N(Cc2ccc(S(C)(=O)=O)cc2)S(=O)(=O)c2ccccc2Cl)Cc2cc(C#N)ccc21 (stereo not given) | 99 | 87 | 16 | 0.4 | 0.8
10 | COC(=O)N1CCC(CN(C2Cc3cc(C#N)ccc3N(Cc3cncn3C)C2)S(C)(=O)=O)CC1 (stereo not given) | 66 | 5 | 0 | 2.7 | > 5
11 | C/C=C/C=C\C=C\CN(C1Cc2cc(C#N)ccc2N(Cc2cncn2C)C1)S(=O)(=O)c1ccccn1 (stereo not given) | 98 | 87 | 32 | 0.7 | 0.7
12 | Cn1cnc(CN2CC(NS(=O)(=O)c3ccccn3)Cc3cc(-c4ccccc4)ccc32)c1 (stereo not given) | 19 | 14 | 11 | > 5 | > 5
13 | Cn1cncc1CN1CC(N(CC2CCN(C(=O)CNC(=O)OC(C)(C)C)CC2)S(=O)(=O)c2ccccn2)Cc2cc(C#N)ccc21 (stereo not given) | 88 | 15 | 37 | 0.75 | 0.69
14 | Cn1cnc(CN2CC(N(CCNC(=O)OC(C)(C)C)S(=O)(=O)c3cn(C)cn3)Cc3cc(-c4ccccc4)ccc32)c1 (stereo not given) | 98 | 81 | 18 | 2.4 | 0.75
15 | Cc1oncc1CN(C1Cc2cc(-c3ccccc3)ccc2N(Cc2cn(C)cn2)C1)S(=O)(=O)c1cn(C)cn1 (stereo not given) | 79 | 26 | 0 | 3 | 3.7
16 | Cn1cnc(S(=O)(=O)N(CCN)C2Cc3cc(C#N)ccc3N(Cc3cncn3C)C2)c1 (stereo not given) | 72 | 15 | 0 | > 5 | > 5
17 | Cn1cnc(S(=O)(=O)N(CCc2ccsc2)C2Cc3cc(C#N)ccc3N(Cc3cncn3C)C2)c1 (stereo not given) | 100 | 100 | 86 | 0.0062 | 0.0042
18 | Cn1cncc1CN1CC(N(CC2CCN(C(=O)NC(C)(C)C)CC2)S(=O)(=O)c2ccccn2)Cc2cc(C#N)ccc21 (stereo not given) | 98 | 28 | 84 | 0.32 | 0.15
19 | CN(C1Cc2cc(-c3ccccc3)ccc2N(Cc2cn(C)cn2)C1)S(=O)(=O)c1cn(C)cn1 (stereo not given) | 88 | 38 | 10 | > 5 | > 5
20 | COc1ccc(S(=O)(=O)N(Cc2ccccc2F)C2Cc3cc(C#N)ccc3N(Cc3cncn3C)C2)cc1 (stereo not given) | 66 | 22 | 13 | 0.9 | 1
21 | CCN(C1Cc2cc(-c3ccccc3)ccc2N(Cc2cncn2C)C1)S(=O)(=O)c1cn(C)cn1 (stereo not given) | 86 | 29 | 10 | 5 | > 5
22 | Cn1cncc1CN1CC(N(CC(=O)NC(C)(C)C)S(=O)(=O)CCN2C(=O)c3ccccc3C2=O)Cc2cc(C#N)ccc21 (stereo not given) | 60 | 21 | 14 | > 5 | > 5
23 | Cn1cnc(S(=O)(=O)N(Cc2ccc(S(C)(=O)=O)cc2Cl)C2Cc3cc(C#N)ccc3N(Cc3cncn3C)C2)c1 (stereo not given) | 99 | 98 | 69 | 0.057 | < 0.02
24 | CN(C)CCN(C1Cc2cc(C#N)ccc2N(Cc2cncn2C)C1)S(=O)(=O)c1cn(C)cn1 (stereo not given) | 64 | 15 | 0 | 2.7 | 3.1
25 | Cn1cnc(S(=O)(=O)N(CCNC(=O)OC(C)(C)C)C2Cc3cc(C#N)ccc3N(Cc3cncn3C)C2)c1 (stereo not given) | 99 | 90 | 28 | 0.46 | 0.075

Other lines, results leading:

Row | inhibition [1] [%] | inhibition [2] [%] | inhibition [3] [%] | EC50 [4] [µM] | EC50 [5] [µM] | SMILES
26 | 96 | 65 | 17 | 0.189 | 0.932 | COCCCCCN(C1Cc2cc(C#N)ccc2N(Cc2cncn2C)C1)S(=O)(=O)c1ccccn1 (stereo not given)
27 | 99 | 65 | 0 | 0.087 | 0.06 | Cn1cnc(S(=O)(=O)N(CCN2CCCC2=O)C2Cc3cc(C#N)ccc3N(Cc3cncn3C)C2)c1 (stereo not given)
28 | 99 | 96 | 57 | 0.14 | 0.1 | Cn1cnc(S(=O)(=O)N(CCCCON2C(=O)c3ccccc3C2=O)C2Cc3cc(C#N)ccc3N(Cc3cncn3C)C2)c1 (stereo not given)
29 | 90 | 38 | 0 | 0.46 | 0.15 | Cn1cnc(CN2CC(N(CCn3cccc3)S(=O)(=O)c3cn(C)cn3)Cc3cc(-c4ccccc4)ccc32)c1 (stereo not given)
30 | 81 | 33 | 6 | 2.1 | 2.6 | Cn1cncc1CN1CC(N(CC(=O)O)S(=O)(=O)c2ccccn2)Cc2cc(C#N)ccc21 (stereo not given)
31 | 99 | 90 | 9 | 0.45 | 0.38 | Cn1cnc(CN2CC(N(Cc3ccccc3)S(=O)(=O)c3cn(C)cn3)Cc3cc(-c4ccccc4)ccc32)c1 (stereo not given)
32 | 98 | 93 | 43 | 0.05 | 0.07 | COC(=O)N1CCC(CN(C2Cc3cc(C#N)ccc3N(Cc3cncn3C)C2)S(=O)(=O)c2ccccc2)CC1 (stereo not given)
33 | 92 | 52 | 6 | 1.25 | 2.6 | CCN(CCCCN(C1Cc2cc(C#N)ccc2N(Cc2cncn2C)C1)S(=O)(=O)c1ccccn1)C(=O)OC(C)(C)C (stereo not given)
34 | 80 | 29 | 0 | 3.5 | 1.43 | Cn1cnc(S(=O)(=O)N(CC(=O)NC(C)(C)C)C2Cc3cc(C(=O)O)ccc3N(Cc3cncn3C)C2)c1 (stereo not given)
35 | 33 | 0 | 0 | 0.69 | 0.75 | CC(=O)OCC(=O)N(Cc1ccccc1F)C1Cc2cc(C#N)ccc2N(Cc2cncn2C)C1 (stereo not given)
36 | 97 | 36 | 90 | 0.05 | 0.05 | CC(C)OC(=O)N1CCC(CN(C2Cc3cc(C#N)ccc3N(Cc3cncn3C)C2)S(=O)(=O)c2ccccn2)CC1 (stereo not given)
37 | 0 | 0 | 0 | > 5 | 3.2 | COC(=O)N1CCC(CN(C2Cc3cc(C#N)ccc3N(S(=O)(=O)c3cncn3C)C2)S(=O)(=O)c2ccccn2)CC1 (stereo not given)
38 | 25 | 0 | 4 | > 5 | > 5 | Cn1cnc(S(=O)(=O)N(CC(=O)NC(C)(C)C)C2Cc3cc(C(=O)NC(C)(C)C)ccc3N(Cc3cncn3C)C2)c1 (stereo not given)
39 | 99 | 90 | 9 | 0.068 | 0.065 | Cn1cnc(S(=O)(=O)N(Cc2ccc(-n3cccc3)cc2)C2Cc3cc(C#N)ccc3N(Cc3cncn3C)C2)c1 (stereo not given)
40 | 98 | 87 | 31 | 0.15 | 0.073 | Cn1cnc(S(=O)(=O)N(CCCCCC(N)=O)C2Cc3cc(C#N)ccc3N(Cc3cncn3C)C2)c1 (stereo not given)
41 | 52 | 9 | 0 | 0.27 | 0.45 | CSCCC(=O)N(Cc1ccccc1F)C1Cc2cc(C#N)ccc2N(Cc2cncn2C)C1 (stereo not given)
42 | 100 | 97 | 49 | 0.035 | < 0.02 | COC(=O)N1CCC(CN(C2Cc3cc(C#N)ccc3N(Cc3cncn3C)C2)S(=O)(=O)c2ncn(C)c2C)CC1 (stereo not given)

— ChEMBL document CHEMBL1148785, “Second generation tetrahydroquinoline-based protein farnesyltransferase inhibitors as antimalarials” (J Med Chem, 2007)
